S1P1 ag-PAM: activates or potentiates agonism at human S1P1 receptor; S1P1 CRE-bla cells, forskolin, beta-lactamase FRET, potentiator mode; S1P1 agonist co-added at EC20, 2 nM; 100% = saturating reference agonist, 0% = basal; hit rate 0.57% among 56,000; AID 449; activation, % at 9.5 µM;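 active means activation above a cutoff set at the mean activation of all tested compounds plus 3 SD, cut at about 54% in these data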;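 further: forskolin at 4 µM as EC80 and the EC20 agonist is SEW2871; 100% = SEW2871 at its EC100 plus forskolin at EC80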
Target sequence (P21453 whole entry, looked up): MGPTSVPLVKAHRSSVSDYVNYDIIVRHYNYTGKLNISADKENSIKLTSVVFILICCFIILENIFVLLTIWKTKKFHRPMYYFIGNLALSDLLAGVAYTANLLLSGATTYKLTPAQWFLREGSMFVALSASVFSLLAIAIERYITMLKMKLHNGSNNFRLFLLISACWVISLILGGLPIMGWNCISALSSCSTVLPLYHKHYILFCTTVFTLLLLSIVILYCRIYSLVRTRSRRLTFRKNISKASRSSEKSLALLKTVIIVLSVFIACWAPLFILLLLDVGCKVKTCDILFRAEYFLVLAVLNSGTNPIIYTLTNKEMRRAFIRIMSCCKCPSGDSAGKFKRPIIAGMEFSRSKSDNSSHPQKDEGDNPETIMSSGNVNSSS
5HT1E antag: blocks the human 5-HT1E serotonin receptor. P28566. CHO 5-HT1E Ga15 NFAT-bla reporter, FRET, antagonist. inhibition, % at 6 µM. hit rate 0.99% among 65,000;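 active means inhibition above a set limit, the mean inhibition across every tested compound plus 3 SD, cut at about 29% in these data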;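 further: signal is the 460 over 535 nm emission ratio of beta-lactamase substrate; 0% = agonist plus DMSO wells and 100% = wells without agonist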
S1P3 ag: activates the human S1P3 receptor. activation, % at 4.5 µM. AID 373. hit rate 0.1% among 60,000. S1P3 NFAT-BLA reporter cells, agonism, FRET ratio; relative to 1 µM S1P, basal subtracted. Q99500;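 active means activation above the screen-wide mean plus 3 SD, cut at about 4.5% in these data, passing the limit was not always enough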
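Benchmarks: high control 1 µM S1P / System: stable CHO line with human S1P3, Gα16, NFAT-BLA reporter / Dosing: single compound concentration, 4.5 µM final / Timing: 4 h compound at 37 °C, 2 h substrate at RT / Measured by: FRET β-lactamase substrate fluorescence, excitation 405 nm, 460/535 nm emission ratio, background-subtracted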
5HT1a ag: agonists of human 5-HT1a serotonin receptor; P08908; CHO 5-HT1a Ga15 NFAT-bla reporter, FRET ratio; 0% basal, 100% maximal reference agonist; activation, % at 10 µM; hit rate 0.56% among 65,000; AID 567;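 active means activation above the screen-wide mean activation plus 3 SD, cut at about 19% in these data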;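 further: 0% = DMSO wells and 100% = 5-CT at EC100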
5HT1E ag: agonists of human 5-HT1E serotonin receptor; P28566; CHO 5-HT1E Ga15 NFAT-bla reporter, FRET; 0% DMSO wells, 100% control agonist wells; activation, % at 6 µM; hit rate 0.69% among 65,000;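 active means activation above a set limit, the screen-wide mean activation plus 3 SD, cut at about 8.5% in these data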;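 further: 100% = positive control agonist at 1 µM giving full maximal response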
5HT1a antag: 5-HT1a (human) receptor antagonism. AID 612. hit rate 0.68% among 62,000. CHO 5-HT1a Ga15 NFAT-bla reporter, antagonist mode. inhibition, % at 10 µM;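 active means inhibition above the mean of all tested compounds plus 3 SD, cut at about 43% in these data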;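 further: receptor stimulated by 5-CT agonist at 100 nM near EC80; beta-lactamase reporter measured by ratiometric fluorescence of a cleavable substrate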
* = called active by the depositor; . = no result given. Compounds with a hit are over-represented: about 2.9% of the library has one in this group of screens.

SMILES	S1P1 ag-PAM	5HT1E antag	S1P3 ag	5HT1a ag	5HT1E ag	5HT1a antag
O=C1NCC(O)=C1C=NC12CC3CC(CC(C3)C1)C2	-24	-1	0	-4	0	1
COc1ccc(Cl)cc1NC(=O)COc1cccc(-n2cnnn2)c1	-13	-3	1	1	35*	-8
COCCCn1c(=N)c(C(=O)NCC2CCCO2)cc2c(=O)n3cccc(C)c3nc21 (stereo not drawn)	-15	-10	1	12	4	-34
COCCCn1c(=N)c(C(=O)NCC2CCCO2)cc2c(=O)n3ccccc3nc21 (stereo not drawn)	-25	-3	2	21*	6	-19
Cc1ccc(O)c(-c2cc(-c3ccccc3C)[nH]n2)c1	.	-1	0	-1	2	44*
COc1cccc(C2/C(=C(\O)c3c(C)nc4c(C)cccn34)C(=O)C(=O)N2CCCN(C)C)c1 (stereo not drawn)	-5	2	1	-3	0	2
O=C(O)C1CCCN(S(=O)(=O)c2ccc(Cl)s2)C1 (stereo not drawn)	-13	-8	0	0	1	6
CCCCS(=O)(=O)/C=C\C=C/S(=O)(=O)CCCC	.	107*	.	-9	-2	102*
O=C(OC1CCOC1=O)c1ccc2ncsc2c1 (stereo not drawn)	1	-2	1	-2	0	1
O=C(Nc1ncc(Br)s1)C(Cc1ccccc1)n1cccc1 (stereo not drawn)	99*	-14	-1	-1	0	13
Cc1ccc(-n2c(C)cc(C(=O)COC(=O)c3c(C)noc3C)c2C)cc1	62*	0	0	1	0	-6
O=C(c1ccccc1)C(CCC(CN1CCOCC1)C(=O)c1ccccc1)CN1CCOCC1 (stereo not drawn)	93*	13	-5	2	0	.
O=C(CN1CCN(c2cccc(Cl)c2)CC1)N1CCCC1	-14	-2	-1	-3	2	-9
O=C(NCc1ccco1)C(C(=O)c1ccc(F)cc1)n1ccccc1=O (stereo not drawn)	15	-3	0	-2	0	12
CCOc1ccc2cc(S(=O)(=O)N3CCOCC3)ccc2c1	.	-6	-1	2	8.7*	-9
COc1cc(CNC2CCCC2)cc(OC)c1	-13	-8	0	0	0	-10
COC(=O)c1ccc(Cl)c(NC(=O)CN(c2ccc3c(c2)OCO3)S(C)(=O)=O)c1	.	-6	0	-2	0	1
CN(CCCCCNC(=O)/C=N/O)Cc1ccccc1	7	-11	-4	-1	-1	.
O=C(CN1CCN(C(c2ccccc2)c2ccccc2)CC1)NC(=O)NCc1ccco1	22	-6	0	0	1	8
O=C(Cc1cccs1)Nc1nc2ccccc2s1	5	-8	-1	64*	1	18
OC(CNCc1ccco1)COc1ccccc1 (stereo not drawn)	-19	-10	-1	-3	-1	10
Cc1ccc(C2C(C(=O)c3cc4ccccc4o3)=C(O)C(=O)N2CCCN(C)C)cc1 (stereo not drawn)	5	10	-1	-2	0	.
Cc1c(/C=N/n2cnnc2)c2ccccc2n1CCOc1ccccc1	-48	34*	0	2	1	-9
Cc1nnc(SCC(=O)Nc2nc3c(s2)CC(C)CC3)s1 (stereo not drawn)	26	4	0	-1	0	-3
CC1CCN(S(=O)(=O)c2ccc(S(=O)(=O)NCC3COCCO3)cc2)CC1 (stereo not drawn)	-3	5	0	-2	26*	-18
SMILES	S1P1 ag-PAM	5HT1E antag	S1P3 ag	5HT1a ag	5HT1E ag	5HT1a antag
CCOc1cc(S(=O)(=O)NC2CCCC2)ccc1Cl	.	-3	-2	0	15*	-10
COCCn1c(SCc2nc3ccccc3s2)nc2ccccc21	-54	4	-1	-2	0	11
O=C(Nc1ccc(OC(F)F)c(Cl)c1)Nc1ccc2c(c1)OCO2	59*	9	-1	-2	0	61*
CCCOc1ccc2nc(NC(=O)OC)[nH]c2c1	-3	73*	-4	-2	0	.
CCN(CC)C(=O)C1CCN(S(=O)(=O)c2ccc3oc4ccccc4c3c2)CC1	84*	6	-2	0	1	8
C=CCNC(=O)CC(C)C(CCCCC)C(=O)O (stereo not drawn)	7	1	0	1	0	-7
COc1cc2c(cc1OC)-c1cc(NC3CCCCCC3)nc(=O)n1CC2	-55	49*	1	1	1	13
O=C(CN1C(=O)CCC1=O)Nc1nc(-c2ccc(Cl)s2)cs1	14	2	0	-2	0	15
O=C(CC1Oc2ccccc2NC1=O)NCCc1ccccc1 (stereo not drawn)	-25	1	-1	49*	1	8
Cc1cc2nc(NC3=NCN(CCCN4CCOCC4)CN3)nc(C)c2cc1C	-5	-2	-1	-1	0	-1
Cc1ccc(Cl)cc1N1CCN(C(=O)CCC(=O)O)CC1	.	1	.	-1	14*	6
CCOC(=O)CCn1cc(F)c(=O)n(Cc2ccccc2)c1=O	0	-4	-1	-1	0	7
O=c1c2ccccc2nnn1CSc1nnc(C2COc3ccccc3O2)n1-c1ccccc1 (stereo not drawn)	1	1	9.0*	-2	0	10
COC(=O)c1nnn(-c2nonc2N)c1CSc1ccc(Cl)cc1	-11	30*	0	-2	-1	15
Cc1nn(Cc2ccc(Cl)cc2)c(C)c1NC(=O)c1cc(-c2ccco2)on1	65	17	0	-1	0	8
CCOC(=O)c1[nH]c(C)c(C(=O)Nc2cc(Cl)ccc2C)c1C	0	44*	-1	-3	0	32
Cn1c(C(=O)N(Cc2ccccc2)Cc2ccccn2)cc2sccc21	-2	2	0	1	-1	22
N#Cc1nc(COc2cccc(Cl)c2)oc1N1CCCC1	0	0	0	23*	0	3
COc1ccc(C(c2nnnn2CC2CCCO2)N2CCN(c3cccc(C)c3C)CC2)cc1 (stereo not drawn)	11	6	-1	-2	3	24
COCCCNC(CC(=O)Nc1ccc(N(C)C)cc1)C(=O)O (stereo not drawn)	-10	-6	0	-2	-1	-6
[O-][n+]1onc2c1CCc1c-2nn(-c2ccccc2Cl)[n+]1[O-]	29	34*	-2	-5	0	60*

Compound activity: PubChem, The Scripps Research Institute Molecular Screening Center
